Changes are numbered by the printed parent chain.
Key:
KDM4A S288G mutant = biological target: T1, KDM4A S288G mutant (Homo sapiens, UniProt O75164, S288G); assay: MALDI demethylase assay, H3K9me3 substrate peptide, S288G mutant; assay type: biochemical
T1 sequence (O75164 1-1064 S288G): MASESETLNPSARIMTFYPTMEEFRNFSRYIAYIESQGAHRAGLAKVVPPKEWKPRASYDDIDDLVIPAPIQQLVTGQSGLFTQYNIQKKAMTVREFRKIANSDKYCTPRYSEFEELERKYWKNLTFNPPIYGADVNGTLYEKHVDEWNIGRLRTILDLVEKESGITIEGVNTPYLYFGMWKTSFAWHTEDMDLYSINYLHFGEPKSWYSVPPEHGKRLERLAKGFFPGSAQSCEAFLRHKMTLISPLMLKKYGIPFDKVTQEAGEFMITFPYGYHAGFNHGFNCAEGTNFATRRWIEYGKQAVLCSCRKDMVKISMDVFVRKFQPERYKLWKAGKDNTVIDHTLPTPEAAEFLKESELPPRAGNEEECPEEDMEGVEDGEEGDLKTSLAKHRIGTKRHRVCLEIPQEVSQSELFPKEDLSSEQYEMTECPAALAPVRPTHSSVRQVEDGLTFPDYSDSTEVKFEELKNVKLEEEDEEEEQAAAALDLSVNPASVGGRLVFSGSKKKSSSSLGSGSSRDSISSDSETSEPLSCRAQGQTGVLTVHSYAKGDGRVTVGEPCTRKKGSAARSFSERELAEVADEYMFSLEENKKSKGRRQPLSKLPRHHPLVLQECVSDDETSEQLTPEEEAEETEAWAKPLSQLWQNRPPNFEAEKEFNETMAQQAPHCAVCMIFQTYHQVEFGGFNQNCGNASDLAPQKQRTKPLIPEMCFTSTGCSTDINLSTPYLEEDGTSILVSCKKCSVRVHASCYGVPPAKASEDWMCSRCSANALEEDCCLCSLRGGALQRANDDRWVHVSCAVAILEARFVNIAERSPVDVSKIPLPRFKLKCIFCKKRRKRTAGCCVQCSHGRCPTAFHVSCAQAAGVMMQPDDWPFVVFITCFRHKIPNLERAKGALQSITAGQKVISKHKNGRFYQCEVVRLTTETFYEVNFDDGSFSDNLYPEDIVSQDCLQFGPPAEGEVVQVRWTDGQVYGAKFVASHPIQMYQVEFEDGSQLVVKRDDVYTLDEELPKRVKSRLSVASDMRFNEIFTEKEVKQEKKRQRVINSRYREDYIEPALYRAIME
How it was run: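 KDM4A mutant demethylation of H3K9me3 peptide, read by MALDI-MS and expressed as % inhibition of demethylase activity, with wild type and the four active-site mutants run under the same conditions. The 2KG cofactor was cut from the 1 mM of the initial activity assay to 50 μM, about 3–4-fold above the enzymes' 2KG KM. KM came from an FDH/NAD+-coupled NADH fluorescence assay.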

KDM4A N198A mutant = biological target: T2, KDM4A N198A mutant (Homo sapiens, UniProt O75164, N198A); assay: MALDI demethylase assay, H3K9me3 substrate peptide, N198A mutant; assay type: biochemical
T2 sequence (O75164 1-1064 N198A): T1 sequence (O75164 1-1064 S288G) with N198A, G288S

[1] = 100 μM compound, 50 μM 2KG, MALDI-MS
[2] = scaffold test under the optimized assay conditions (50 μM 2KG), Figure S7

Compound | inhibition of demethylase activity (KDM4A S288G mutant; [1]) | inhibition of demethylase activity (KDM4A S288G mutant; [2]) | inhibition of demethylase activity (KDM4A N198A mutant; [1]) | inhibition of demethylase activity (KDM4A N198A mutant; [2])
O=C(O)CNC(=O)C(=O)O [compound 2, N-oxalylglycine] | significantly inhibited | inhibited | significantly inhibited | inhibited
O=C(O)c1ccc(O)c2ncccc12 [IOX1, 5-carboxy-8-hydroxyquinone] | – | inhibited | – | inhibited
